ASAP1 inh: ASAP1 ArfGAP inhibition; Q9ULH1; ASAP1-stimulated ARF1 GTP hydrolysis, GDP FP detection; inhibition, % at 16.5 µM; actives 0.19% (n = 360,000); in the data active means inhibition above about 25%;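 further: 0% = vehicle with enzyme and substrate and 100% = no enzyme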
GalR3 antagonist: antagonists of human GalR3; HEK293 GalR3-CNG cAMP membrane potential fluorescence; galR3 body fused to GalR1 C-terminus; inhibition, % at 3 µM; actives 0.44% (n = 360,000);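 active means inhibition above the screen-wide average plus 3 SD, cut at about 13% in these data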;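 further: forskolin and galanin both at EC90 stimulate the cells; cAMP rise reported by CNG channel membrane potential dye signal; 0% = forskolin plus galanin with DMSO and 100% = forskolin alone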
Target sequence (O60755 1-299 limits assumed): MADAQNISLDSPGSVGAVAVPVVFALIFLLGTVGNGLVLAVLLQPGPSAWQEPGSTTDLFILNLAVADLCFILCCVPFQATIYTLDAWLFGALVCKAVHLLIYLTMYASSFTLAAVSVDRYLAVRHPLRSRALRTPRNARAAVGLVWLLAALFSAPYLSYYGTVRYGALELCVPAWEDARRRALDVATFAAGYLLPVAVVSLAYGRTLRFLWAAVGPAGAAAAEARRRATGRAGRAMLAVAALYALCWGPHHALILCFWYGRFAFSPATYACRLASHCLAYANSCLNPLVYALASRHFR
ARFGAP1 inh: inhibits rat ARF GTPase activating protein 1. Q62848. Arfgap1-stimulated ARF1 GTP hydrolysis, GDP FP detection. inhibition, % at 16.5 µM. actives 0.26% (n = 360,000);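 active means inhibition above a per-plate limit, mean inhibition of low control wells plus 3 SD, cut at about 25% in these data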;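 further: 0% = DMSO wells with enzyme and 100% = wells lacking Arfgap1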
Target sequence (Q62848 1-136 limits assumed): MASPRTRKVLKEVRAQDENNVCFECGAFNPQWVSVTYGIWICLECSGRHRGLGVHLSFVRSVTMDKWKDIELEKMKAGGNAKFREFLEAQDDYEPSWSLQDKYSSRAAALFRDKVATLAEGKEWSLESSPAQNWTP
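Material: truncated rat Arfgap1 GAP domain; Incubation: compound-enzyme preincubation 20 min, reaction 120 min, detection 60 min, 25 °C; Read-out: percent inhibition of Arfgap1-stimulated GTP hydrolysis; Technique: FP, GDP Alexa 633 tracer displaced from anti-GDP antibody, 620/688 nm; Controls: No-Arfgap1 wells (100%) versus DMSO full-reaction wells (0%); Replication: single well per compound.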
Rin1-Abl PPI inh: inhibitors of human Rin1-Abl protein interaction. P00519+Q13671. TR-FRET Rin1/Abl binding, biochemical. inhibition, % at 7.35 µM. actives 0.4% (n = 360,000). AID 588664; in the data active means inhibition above about 5%, passing the limit was not always enough
* hit, by the source's call. A selection: hits, their analogues and other compounds. The true share with any hit is near 1.2%.

Screening C[C@H]1COc2cc(N3CCOCC3)ccc2S(=O)(=O)N1 returned ASAP1 inh -10.9, GalR3 antagonist 0.3 and ARFGAP1 inh -7.0.
Screening Nc1c(C(=O)NCC2CCCO2)sc2nc3c(c(-c4ccco4)c12)CC/C3=C\c1ccco1 (stereo not given) returned ASAP1 inh 15.7, GalR3 antagonist -5.1, ARFGAP1 inh -4.5 and Rin1-Abl PPI inh 5.6*.
`COc1cccc2sc(Nc3nc(-c4cc5ccccc5oc4=O)cs3)nc12` gave ASAP1 inh 22.9, GalR3 antagonist -4.8, ARFGAP1 inh 30.4* and Rin1-Abl PPI inh -4.4.
CC1=NN(c2ccccc2)C(=O)C1=Cc1ccccc1 was read as ASAP1 inh -2.3, GalR3 antagonist -6.6, ARFGAP1 inh -11.5 and Rin1-Abl PPI inh 28.9*.
For COC(=O)[C@]12C[C@H](CC(=O)NCc3ccc(C)o3)C(=O)N(Cc3ccc4c(c3)OCO4)C1=C[C@H](COCc1ccccc1)O[C@@H]2C the results were ASAP1 inh 11.3, GalR3 antagonist -7.6 and ARFGAP1 inh 4.0.
For CCOC(=O)C1=CCC(c2ccc([N+](=O)[O-])cc2)N(S(=O)(=O)c2ccc(C)cc2)C1 (stereo not given) the results were ASAP1 inh -5.1, GalR3 antagonist -4.8 and ARFGAP1 inh -6.5.
For COc1ccc(S(=O)(=O)Nc2ccc(N3CCOCC3)cc2)cc1 the results were ASAP1 inh 4.5, GalR3 antagonist -8.6, ARFGAP1 inh -0.7 and Rin1-Abl PPI inh 2.8.
For CCOC(=O)c1csc(NC(=O)CSc2nnnn2-c2ccc3c(c2)OCCO3)n1 the results were ASAP1 inh 7.2, GalR3 antagonist -6.2, ARFGAP1 inh 4.0 and Rin1-Abl PPI inh 1.2.
For O=C(CN1CCC(Cc2ccccc2)CC1)NCCc1ccc(F)cc1 the results were ASAP1 inh -1.8, GalR3 antagonist -6.3, ARFGAP1 inh -5.0 and Rin1-Abl PPI inh -3.9.
For C#CCOCCOCCOCCNc1nc(N2CCN(C(=O)CCCCCCCCCCNC(=O)[C@@H](CCSC)n3cc(CCO)nn3)CC2)nc(N2CCN(C(=O)CCCCCCCCCCNC(=O)[C@H]([C@@H](C)CC)n3cc(CCCCN=C(N)N)nn3)CC2)n1 the results were Rin1-Abl PPI inh 24.5*.
Screening C#CCOCCOCCOCCNc1nc(N2CCN(C(=O)CCCCCCCCCCNC(=O)[C@H](CCCCN)n3cc(CCO)nn3)CC2)nc(N2CCN(C(=O)CCCCCCCCCCNC(=O)[C@@H]([C@H](C)O)n3cc(C)nn3)CC2)n1 returned Rin1-Abl PPI inh 9.6*.
`COC(=O)[C@]12C[C@H](CC(=O)NCCC(C)C)C(=O)N(Cc3ccc4c(c3)OCO4)C1=C[C@H](COCc1ccccc1)O[C@@H]2C` gave ASAP1 inh -4.6, GalR3 antagonist -6.0 and ARFGAP1 inh -7.2.
`C#CCOCCOCCOCCNc1nc(N2CCN(C(=O)CCCCCCCCCCNC(=O)[C@H](CCCCN)n3cc(C)nn3)CC2)nc(N2CCN(C(=O)CCCCCCCCCCNC(=O)[C@@H]([C@H](C)CC)n3cc(CCCCCN)nn3)CC2)n1` gave Rin1-Abl PPI inh 12.2*.
For Cc1cccc(COCC(Cc2ccccc2)N2CCN(C(=O)c3ccc(Cl)c(Cl)c3)CCC2=O)c1 (stereo not given) the results were ASAP1 inh 2.8, GalR3 antagonist -6.6, ARFGAP1 inh -2.8 and Rin1-Abl PPI inh 10.3.
For COC(=O)c1ccc(CN2C(=O)[C@]3(OCCC=C[C@H]3C)c3cc(OC)ccc32)cc1 the results were ASAP1 inh -6.8, GalR3 antagonist -8.2 and ARFGAP1 inh -11.0.
Cc1nccn1CCCNC(=O)c1nc(Cn2cc([N+](=O)[O-])cn2)no1 was read as ASAP1 inh -0.9, GalR3 antagonist 12.7*, ARFGAP1 inh 11.9 and Rin1-Abl PPI inh 1.6.
`CC(C)NC(=O)N(C)C[C@H]1OCc2cn(nn2)CCCC(=O)N([C@H](C)CO)C[C@@H]1C` gave ASAP1 inh -6.2, GalR3 antagonist -5.6 and ARFGAP1 inh -5.9.
COc1ccc(CN(C)C(=O)c2ccc(OCC(=O)Nc3cccc(C(F)(F)F)c3)c(OC)c2)c(OC)c1 was read as ASAP1 inh 6.7, GalR3 antagonist 54.8*, ARFGAP1 inh 2.2 and Rin1-Abl PPI inh 0.9.
For O=c1c(O)c(-c2cc(O)c(O)c(O)c2)oc2cc(O)cc(O)c12 the results were ASAP1 inh 8.1, ARFGAP1 inh 11.3 and Rin1-Abl PPI inh 55.3*.
For CCC(c1nnnn1CCOC)N1CCN(c2nc3ccccc3s2)CC1 (stereo not given) the results were ASAP1 inh -20.6, GalR3 antagonist -1.4, ARFGAP1 inh -1.1 and Rin1-Abl PPI inh 2.4.
Screening CCOC(=O)CCCc1sc(N)nc1-c1[nH]c(=O)[nH]c1C returned Rin1-Abl PPI inh 62.6*.
